An excerpt weighted towards active compounds, which were near 1.5% of everything screened.
DNMT1 block: DNMT1 (human) enzyme inhibition. AID 588458. inhibition (reported as % activation of signal), % at 10 µM. P26358. DNMT1 molecular beacon, Hinp1I cleavage, fluorescence. 360,000 compounds, 0.83% hits
HCV NS3 hel inh: inhibitors of Hepatitis C virus NS3 helicase; NS3 helicase DNA unwinding, Cy5 molecular beacon fluorescence; inhibition, % at 10.9 µM; 290,000 compounds, 0.56% hits;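 active = inhibition above the mean of all tested compounds plus 3 SD, set per campaign, cut at about 35% in these data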
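System: HCV NS3 helicase fragment; control set: DMSO and thioflavine S; technique: Cy5 fluorescence at 0 and 60 min, beacon hairpin quenching; reagent: beacon DNA duplex substrate plus ATP; replicates: singlicate; schedule: 1 h reaction at 25 °C, ATP-initiated; medium: MOPS buffer pH 6.5 with MgCl2, DTT, Tween20, BSA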
NSD2 HMT inh: inhibitors of human histone methyltransferase NSD2 | inhibition, % at 12.5 µM | NSD2 peptide methylation, AlphaScreen, 120 min | 310,000 compounds, 0.54% hits
CASP6 VEID inh: caspase-6 (human) enzyme inhibition. P55212. purified caspase-6, Z-VEID-R110 cleavage fluorescence. inhibition, % at 12.5 µM. 350,000 compounds, 0.53% hits. AID 686996;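 active = mean inhibition across replicates at least about 35%, with every replicate also reaching that limit, limit read from the data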
Numbers stand for hits. Cut-off read from the data, not from the text of the source, unless noted: active = inhibition above about 50%; inactive = the rest.

`CCOC(=O)N1CCN(Cc2ccc3c(c2)OCO3)CC1` gave DNMT1 block inactive, HCV NS3 hel inh inactive, NSD2 HMT inh inactive and CASP6 VEID inh inactive.
For C[C@H](CO)N1C[C@H](C)[C@H](CN(C)S(=O)(=O)c2cccs2)OCCCC[C@H](C)Oc2ccc(NC(=O)C3CCCCC3)cc2C1=O the results were CASP6 VEID inh inactive.
Screening CC(=O)N1CCc2c(sc(NC(=O)C3CCCCC3)c2C(N)=O)C1 returned DNMT1 block inactive, HCV NS3 hel inh inactive and CASP6 VEID inh 75.
For COc1ccccc1OCC(=O)Nc1ccc(N2CCCCC2)cc1 the results were DNMT1 block inactive, HCV NS3 hel inh inactive, NSD2 HMT inh inactive and CASP6 VEID inh inactive.
For COc1ccc(NC(=O)CCCNC(=O)c2ccc(Cl)cc2)cc1OC the results were DNMT1 block inactive, HCV NS3 hel inh inactive, NSD2 HMT inh inactive and CASP6 VEID inh inactive.
`COc1ccc(-n2nc3c(c2NC(=O)c2c(-c4ccccc4Cl)noc2C)CS(=O)(=O)C3)cc1` gave DNMT1 block inactive, HCV NS3 hel inh inactive, NSD2 HMT inh inactive and CASP6 VEID inh 42.5.
For O=C(C[C@@H]1C=C[C@@H](NC(=O)Nc2ccccc2F)[C@@H](CO)O1)NCc1ccccc1 the results were CASP6 VEID inh inactive.
`Cc1noc(C)c1S(=O)(=O)N(C)C[C@H]1OCCCC[C@@H](C)Oc2ccc(NC(=O)NC3CCCCC3)cc2C(=O)N([C@@H](C)CO)C[C@@H]1C` gave CASP6 VEID inh inactive.
`COc1cc(/C=C2\SC(=Nc3ccc(Cl)c(C(=O)O)c3)NC2=O)c(Br)c(Br)c1O` gave DNMT1 block inactive, HCV NS3 hel inh inactive, NSD2 HMT inh inactive and CASP6 VEID inh 35.4.
Screening C[n+]1c(-c2ccccc2)cc2c(=Cc3ccccc3)c3ccccc3n21 returned DNMT1 block 50, NSD2 HMT inh inactive and CASP6 VEID inh 53.
Screening COc1ccc2c3c([nH]c2c1)[C@@H](CO)N(C(=O)Nc1ccc(F)cc1)CC31CCN(C(=O)c2ccccn2)CC1 returned CASP6 VEID inh inactive.
`Cc1coc2c1C(=O)C(=O)c1c-2ccc2c1CCCC2(C)C` gave DNMT1 block 52, HCV NS3 hel inh inactive and CASP6 VEID inh inactive.
CCOc1ccc(/C=N/Nc2ccc(Cl)nn2)c(O)c1 was read as DNMT1 block inactive, HCV NS3 hel inh inactive, NSD2 HMT inh inactive and CASP6 VEID inh inactive.
CCCCC(NC(=O)Cc1c(C)c2cc3c(-c4ccccc4)coc3c(C)c2oc1=O)C(=O)O (stereo not drawn) was read as DNMT1 block inactive, HCV NS3 hel inh inactive, NSD2 HMT inh inactive and CASP6 VEID inh 60.
`C[C@H](CO)N1C[C@H](C)[C@@H](CN(C)Cc2ccc3c(c2)OCO3)Oc2ccc(NS(C)(=O)=O)cc2CC1=O` gave CASP6 VEID inh inactive.
Screening Cc1ccc(NC(=O)Nc2nnc(-c3ccccc3)o2)cc1 returned DNMT1 block inactive, HCV NS3 hel inh inactive, NSD2 HMT inh inactive and CASP6 VEID inh 38.
Screening C=CCn1c(SCC(=O)c2[nH]c(C)c(C(=O)OCC)c2C)nc2scc(-c3ccc(OC)cc3)c2c1=O returned DNMT1 block inactive, HCV NS3 hel inh inactive, NSD2 HMT inh inactive and CASP6 VEID inh inactive.
Screening C=CC1=C(C(=O)O)N2C(=O)[C@@H](NC(=O)/C(=N\O)c3csc(N)n3)[C@H]2SC1 (stereo in doubt) returned DNMT1 block 88.7 and CASP6 VEID inh 87.5.
`CO[C@@H]1CC[C@H]2CCN(C)C(=O)C[C@H](c3ccccc3)CN(C)C(=O)c3cc(C#N)ccc3OC[C@@H]1O2` gave CASP6 VEID inh inactive.
`COc1cccc(NC(=O)C[C@H]2CC[C@H]3[C@H](COc4ccc(NC(=O)C5CCOCC5)cc4C(=O)N3C)O2)c1` gave CASP6 VEID inh inactive.
Screening CCC(C(=O)O)n1nnc(-c2ccc(OCc3ccccc3)c(OC)c2)n1 (stereo not drawn) returned HCV NS3 hel inh inactive, NSD2 HMT inh inactive and CASP6 VEID inh inactive.
O=C(O)c1cnn2c1C(=O)N(Cc1cccs1)CC2 was read as DNMT1 block inactive, HCV NS3 hel inh inactive, NSD2 HMT inh inactive and CASP6 VEID inh 63.7.
For COc1ccc(NS(=O)(=O)c2cc(NC(=O)[C@H](C)NC(N)=O)ccc2N2CCCC2)cc1 the results were DNMT1 block inactive, NSD2 HMT inh inactive and CASP6 VEID inh 44.
Screening COc1cc(Br)cc(CN2CCN(C/C=C/c3ccccc3)CC2)c1O returned DNMT1 block inactive, HCV NS3 hel inh inactive, NSD2 HMT inh inactive and CASP6 VEID inh 38.4.
Screening OC[C@H]1[C@H](c2ccc(-c3ccccc3F)cc2)[C@H]2CN(Cc3cccnc3)CCCCN21 returned CASP6 VEID inh 47.
N=C1/C(=C\c2coc3ccc(O)cc3c2=O)C(=O)N=C2SC=CN12 was read as DNMT1 block inactive, HCV NS3 hel inh inactive, NSD2 HMT inh inactive and CASP6 VEID inh 42.
For C/C=C/c1ccc2c(c1)[C@H]1[C@H](CCN1C(=O)Cc1cccnc1)[C@H](CO)N2C the results were CASP6 VEID inh inactive.
COC(=O)CC1C(=O)NCCN1C(=O)CSc1nnnn1-c1ccc(Cl)cc1 (stereo not drawn) was read as DNMT1 block inactive, HCV NS3 hel inh inactive, NSD2 HMT inh inactive and CASP6 VEID inh 50.
`Cc1ccc(O)c(N=CC2=C(O)c3ccccc3C2=O)c1` gave DNMT1 block 57.4, HCV NS3 hel inh inactive and NSD2 HMT inh inactive.
`COc1ccc2c3c([nH]c2c1)[C@H](CO)N(C(=O)c1ccc(F)cc1)CC31CN(Cc2cccnc2)C1` gave CASP6 VEID inh inactive.
For CO[C@H]1CN(C)C(=O)c2ccc(NC(C)=O)cc2OC[C@H](C)N(C(=O)C2CCOCC2)C[C@@H]1C the results were CASP6 VEID inh inactive.
Cc1ccc(S(=O)(=O)N2CCCCC2)cc1C(=O)Nc1ccc(S(=O)(=O)Nc2ncccn2)cc1 was read as DNMT1 block inactive, HCV NS3 hel inh inactive and CASP6 VEID inh 51.
`CCc1ccc2c(c1)C(NC(C)=O)C(=O)N2CCN1CCOCC1` (stereo not drawn) gave DNMT1 block inactive, HCV NS3 hel inh inactive, NSD2 HMT inh inactive and CASP6 VEID inh 54.
For CC1CCCC(C)N1C(=O)C1CCCCC1 (stereo not drawn) the results were DNMT1 block inactive, HCV NS3 hel inh inactive and CASP6 VEID inh 59.
Screening COc1ccccc1CCC(=O)Nc1ccc2c(c1)CN(CCCn1cccn1)CC2 returned DNMT1 block inactive, HCV NS3 hel inh inactive, NSD2 HMT inh inactive and CASP6 VEID inh 99.
Screening COc1ccccc1N(Cc1ccccc1)S(=O)(=O)c1cccc(C(=O)Nc2ccc(C)cn2)c1 returned DNMT1 block inactive, NSD2 HMT inh inactive and CASP6 VEID inh inactive.
Screening O=C(C[C@H]1C=C[C@H](NC(=O)C2CCC2)[C@@H](CO)O1)NC1CCC1 returned CASP6 VEID inh inactive.
For C[C@@H]1CCCCO[C@H](CN(C)C(=O)Nc2ccc(C(F)(F)F)cc2)[C@H](C)CN([C@H](C)CO)C(=O)c2cc(NC(=O)Nc3cccc4ccccc34)ccc2O1 the results were CASP6 VEID inh inactive.
Cc1cc(C)nc(NC(=O)/C=C/c2ccccc2Cl)n1 was read as DNMT1 block inactive, HCV NS3 hel inh inactive and NSD2 HMT inh inactive.
CCN(CC)c1ccc2cc(-c3nc4ccccc4n3C)c(=O)oc2c1 was read as DNMT1 block inactive, HCV NS3 hel inh inactive and NSD2 HMT inh inactive.
C[C@@H]1CN([C@H](C)CO)C(=O)Cc2cc(NC(=O)CCN3CCOCC3)ccc2O[C@@H]1CN(C)Cc1ccncc1 was read as CASP6 VEID inh inactive.
`COc1cc2c(cc1OC)C(=O)C(Br)CC2` (stereo not drawn) gave DNMT1 block 83 and NSD2 HMT inh 140.

Bioassay records (PubChem)
